Assay outcomes (PubChem)
HUVEC inhibit: human endothelial cell proliferation inhibition. viability, % at 10 µM (by protocol). HUVEC proliferation, CellTiter-Glo luminescence, 72 h; stronger effect = lower value. AID 648. hit rate 1.1% among 86,000;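 active = viability at or below 30%; inactive = viability above 30%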;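 note: 100% = median luminescence of DMSO-only cell control wells on each plate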
HCT116 PTEN-null: suppresses growth of cells with PTEN deletion; hit rate 1.2% among 140,000; viability, % at 10 µM; AID 827; HCT116 PTEN-null viability, CellTiter-Glo, 60 h; stronger effect = lower value;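 active = viability at or below a set limit, 4 SD under the median of all tested compounds, cut at about 3.7% in these data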;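 note: PTEN knockout HCT116 line with beta catenin targeted HCT116 as companion control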
bCat KO growth: beta-catenin-lacking colon tumor cell growth suppression; hit rate 1.5% among 140,000; AID 818; HCT116 beta-catenin knockout viability, CellTiter-Glo, 60 h; stronger effect = lower value; viability, % at 10 µM;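 active = viability at or under a set limit, the compound median less 4 SD, cut at about 6% in these data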;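 note: 0% = Hyamine 1622 control at 20 µM and 100% = untreated cell control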
Fibroblast inh: blocks proliferation of human lung fibroblasts | LL 47 human lung fibroblast viability, ATP luminescence; stronger effect = lower value | viability, % at 10 µM | hit rate 1.1% among 85,000 | AID 719;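 active = viability at or below 50% in the single dose screen; inactive = viability above 50%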;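 note: compound exposure lasted 72 h before the ATP readout; 100% = median luminescence of untreated cell-only wells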
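test system = LL 47 human lung fibroblasts | amount = 1,150 fibroblasts seeded per well | medium = 15% FBS in IMEM | times = overnight cell rest, 72 h compound treatment at 37 °C | measured by = CellTiter-Glo luminescence measuring cellular ATP | read-out = viability percentage against median untreated-cell control | benchmarks = cell-only wells, no compound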
H69AR inhibit: blocks growth of human H69AR lung tumor cells; H69AR lung tumor viability, ATP luminescence, 72 h; stronger effect = lower value; hit rate 6% among 85,000; viability, % at 10 µM;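 active = viability at or below 40%; inactive = viability above 40%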;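 note: multidrug resistant small cell line overexpressing MRP-1 efflux transporter; 100% = mean luminescence of untreated control wells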
The depositor's hits bear a star; . = no result given. Many of the other results were omitted from the sample, so hits are more common in it than they were.

SMILES	HUVEC inhibit	HCT116 PTEN-null	bCat KO growth	Fibroblast inh	H69AR inhibit
CN1CCN(C2=C(Cl)C(=O)N(Cc3ccccc3)C2=O)CC1	89	76	76	91	39*
O=C(CN1CCN(c2ncc(C(F)(F)F)cc2Cl)CC1)NCCNc1ncc(C(F)(F)F)cc1Cl	76	74	79	102	3.8*
CCOC(=O)COc1ccc(/C=C2\NC(=S)N(CC)C2=O)cc1	.	82	91	.	.
CCOC(=O)c1nc[nH]c1C	.	104	100	.	.
CN(C)CCCNC(=O)/C(=C\c1ccc(-c2ccc(Br)cc2)o1)NC(=O)c1ccccc1	.	1.8*	1.8*	.	.
Cc1ccc2nc(-c3sc4nc(C)cc(C)c4c3N)[nH]c2c1	42	83	78	95	15*
OC1(Cc2ccn[nH]2)CCCCC1	28*	101	88	104	102
COc1ccc(Nc2oc(-c3ccc(Cl)cc3)nc2C#N)cc1	43	16	10	39*	25*
Nc1c2c(nc3ccc(Br)cc13)N(Cc1ccccc1)CC2	.	86	86	.	.
CCCOc1ccc(-c2nc(=S)[nH][nH]2)cc1	80	109	102	109	63
S=C(Nc1ccc2snnc2c1)N1CCN(c2ccccn2)CC1	.	89	95	.	.
COc1ccc2cc(C)c3nnc(SCC(=O)Nc4nc(-c5ccc(F)cc5)cs4)n3c2c1	.	2.0*	2.7*	.	.
Clc1ccc(OCc2cc(-c3ccccc3)no2)c(Cl)c1	.	86	77	.	.
Cc1ccc(N=C2NC(=O)CS2)cc1	89	101	90	104	97
C=CCNC(=O)CN(c1cccc(Br)c1)S(C)(=O)=O	103	109	97	103	101
N#Cc1ccccc1Cn1c(=O)n(Cc2ccc(C(=O)NCc3ccco3)cc2)c(=O)c2ccccc21	26*	19	20	53	12*
Clc1ccc(Cn2ncc3c(N4CCOCC4)ncnc32)cc1	84	70	87	104	100
C=CCOc1ccc2c(c1)C(=NO)c1cc(OCC=C)ccc1-2	71	43	44	95	34*
Cc1c(Cl)cccc1-c1ccc(/C=N/n2cnnc2)o1	27*	87	90	92	90
O=C(c1ccccc1)c1coc2ccc(O)c(Cl)c12	89	87	87	94	62
O=S(=O)(NC1CC1)c1ccc(S(=O)(=O)N2CCN3CCCC3C2)cc1 (stereo not drawn)	111	99	93	109	95
COc1ccc(NS(=O)(=O)c2ccc3c(c2)oc(=O)n3C)c(OC)c1	97	93	89	93	94
O=C(Cn1nnc(-c2ccccc2)n1)NCc1ccco1	102	87	90	99	107
CCOC(=O)C1=C(CC)Nc2ccccc2N=C1NC(=O)Nc1ccc(Cl)c(Cl)c1	.	2.6*	2.6*	.	.
COc1ccc(CCNC(=O)CCC(=O)Nc2nnc(C(C)C)s2)cc1OC	.	99	90	.	.
SMILES	HUVEC inhibit	HCT116 PTEN-null	bCat KO growth	Fibroblast inh	H69AR inhibit
C=CCn1c(-c2cccc(OC)c2)nc2nc3ccccc3nc21	82	84	86	93	34*
Cc1ccc(NC(=O)/C=C/c2ccc([N+](=O)[O-])s2)cc1	.	4	9	.	.
CCOC(=O)CSC1=C(C#N)C(c2ccc(C)s2)CC(=O)N1 (stereo not drawn)	51	16	14	57	35*
O=C(Nc1nc(-c2cccs2)cs1)c1ccc(Cl)s1	43	50	51	98	3.6*
CCCCOc1ccc(-c2c(C#N)c(N)nc(SCC(N)=O)c2C#N)cc1	67	9	26	.	35*
Cc1ccc(NC(=O)c2ccc(C(C)(C)C)cc2)cc1[N+](=O)[O-]	.	84	86	.	.
O=C(Nc1ccc(N2CCCCC2)cc1)c1cncc(Br)c1	87	90	105	104	58
Cc1cc(C(=O)COC(=O)c2ccc[nH]c2=O)c(C)n1-c1ccc(F)cc1	.	84	91	.	.
COc1ccc(C2NC(=O)c3sc(=S)n(-c4ccccc4)c3N2)cc1 (stereo not drawn)	72	3.2*	41	108	95
CCCCCCc1cc2cc(C(N)=O)c(=N)oc2cc1O	68	58	84	101	2.0*
CCCc1nc2oc3c(NCCN(C)C)ncnc3c2c2c1CCCC2	39	1.8*	2.0*	4.3*	8.9*
C#CC(=O)N(c1ccc(OC)c(OC)c1)C(C(=O)NC1CCCC1)c1cccs1 (stereo not drawn)	.	1.7*	1.3*	.	.
Cc1sc2ncn(CC(=O)OC(C)C)c(=O)c2c1C	.	95	94	.	.
COc1coc(C(O)CN)cc1=O (stereo not drawn)	.	100	96	.	.
CCN(CC)S(=O)(=O)c1cccc(NC(=O)COC(=O)CCC(=O)c2ccc(F)cc2)c1	.	92	87	.	.
CN1CCN(C2=Cc3cc(Cl)ccc3Sc3cc(F)ccc32)CC1	4.9*	7	1.3*	87	51
COc1cc(C2Nc3cccc4cccc(c34)N2)cc(OC)c1O	82	89	91	107	19*
Nc1nc(-c2ccc(Cl)cc2)c(N=Nc2ccc(S(=O)(=O)N3CCOCC3)cc2)s1	.	3.7*	19	.	.
CCOC(=O)N1CCC(NC(=O)c2ccc3c(c2)N(C)CCS3)CC1	84	91	97	94	37*
CCN(Cc1ccccc1)S(=O)(=O)c1ccc(C(=O)N2CCN(c3nc4ccccc4s3)CC2)cc1	.	58	58	.	.
COC(=O)c1cc(=O)nc2sc(-c3ccc(F)cc3)nn12	79	93	92	93	36*
COc1ccc(CS(=O)(=O)/C(Cl)=C(/Cl)C(=O)Nc2ccc(OC)nc2)cc1	2.6*	4	6	4.8*	0.0*
CCNc1nc(NC(C)C)nc(N(C#N)CCOc2ccc(Cl)cc2Cl)n1	76	64	55	93	22*
O=C(Nc1ccc(NC(=O)c2sc3ccccc3c2Cl)cc1Cl)c1ccco1	.	58	41	.	.
Cc1cc(C)cc(NC(=O)CSc2nnc(-c3ccccc3)n2N)c1	102	102	96	98	94
SMILES	HUVEC inhibit	HCT116 PTEN-null	bCat KO growth	Fibroblast inh	H69AR inhibit
COc1ccc(C(CCNCc2ccc(F)cc2)c2ccc(F)cc2)cc1 (stereo not drawn)	.	1.2*	1.2*	.	.
O=C1OC(/C=C/c2ccc(Cl)cc2)=NC/1=C/c1ccco1	.	86	101	.	.
COc1ccc(C(=O)N2CCCC(c3nc(-c4cc(OC)c(OC)c(OC)c4)no3)C2)cc1 (stereo not drawn)	79	92	90	93	35*
c1ccc(-c2ccc3c(c2)c2c4n3CCN=C4CCC2)cc1	28*	25	20	75	24*
CC(=O)Nc1cccc(C(=O)/C=C/c2ccc(C)cc2)c1	.	1.9*	2.7*	.	.
O=C(c1ccc(Cl)cc1)c1c[nH]c(C(=O)C(Cl)(Cl)Cl)c1	49	2.5*	1.8*	44*	2.4*
Cc1cccc(N(CC(O)CON=C2c3ccccc3-c3ccccc32)S(C)(=O)=O)c1 (stereo not drawn)	60	17	37	104	46
COc1cc(OC)cc(-c2n[nH]c(=S)n2-c2cc(OC)ccc2OC)c1	101	93	88	96	24*
